Measurements: ChEMBL document CHEMBL1144676, “Synthesis and structure-activity relationships of a series of benzazepine derivatives as 5-HT2C receptor agonists” (Bioorg Med Chem, 2008)

Columns and labels:
[1] = organism: Homo sapiens; experiment: Selectivity for human 5HT2C receptor over human 5HT2B receptor
[2] = biological target: Serotonin 2 receptors; 5-HT2a & 5-HT2c (Homo sapiens) (UniProt P28223+P28335); experiment: Selectivity for human 5HT2C receptor over human 5HT2A receptor
[3] = test system: Rattus norvegicus; experiment: Effect on penile erection in po dosed rat; assay type: functional; settings: read-out: MED
In short: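 Rats given compound orally and placed singly in clear cages; penile erections counted over 30 min post-dose, with testing between 13:00 and 19:00. Erection scored as pelvic thrusts, rising onto hind limbs, engorged penis and licking. MED taken as the lowest dose differing from vehicle at p < 0.05.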

[4] = test system: Rattus norvegicus; experiment: Cardiovascular effect in po dosed rat assessed as increase in mean arterial blood pressure; assay type: functional, organism-based; settings: Artery
In short: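 Carotid artery catheterised under pentobarbital (60 mg/kg ip). After at least 2 days of recovery, conscious rats stabilised ≥30 min in cages and then dosed orally at 3–30 mg/kg. Mean arterial blood pressure recorded via the catheter. A 5-HT2A antagonist, MDL100907, was also used.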

[5] = biological target: 5-hydroxytryptamine receptor 2B (Homo sapiens, UniProt P41595); experiment: Displacement of [3H]5-HT from human 5HT2B receptor expressed in HEK293-EBNA cells; assay type: cell-based
In short: (§1)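 Radioligand displacement of [3H]5-HT using membranes from CHO cells (5-HT2C, 5-HT2A) or HEK293-EBNA cells (5-HT2B). Medium: 50 mM Tris-HCl pH 7.4, 4 mM CaCl2, pargyline, 0.1 mg/mL ascorbic acid. Incubated 37 C for 30 min, then vacuum-filtered on PEI-treated GF/B filters and counted by scintillation. Non-specific binding defined with 10 µM 5-HT. Ki obtained by Cheng-Prusoff.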

[6] = biological target: T1, 5-hydroxytryptamine receptor 2C (Homo sapiens) (UniProt P28335); experiment: Intrinsic activity at human 5HT2C receptor expressed in CHO cells assessed as myo-[3H]inositol turnover relative to 5-hydroxytryptamine; assay type: functional, cell-based
T1 sequence (whole entry): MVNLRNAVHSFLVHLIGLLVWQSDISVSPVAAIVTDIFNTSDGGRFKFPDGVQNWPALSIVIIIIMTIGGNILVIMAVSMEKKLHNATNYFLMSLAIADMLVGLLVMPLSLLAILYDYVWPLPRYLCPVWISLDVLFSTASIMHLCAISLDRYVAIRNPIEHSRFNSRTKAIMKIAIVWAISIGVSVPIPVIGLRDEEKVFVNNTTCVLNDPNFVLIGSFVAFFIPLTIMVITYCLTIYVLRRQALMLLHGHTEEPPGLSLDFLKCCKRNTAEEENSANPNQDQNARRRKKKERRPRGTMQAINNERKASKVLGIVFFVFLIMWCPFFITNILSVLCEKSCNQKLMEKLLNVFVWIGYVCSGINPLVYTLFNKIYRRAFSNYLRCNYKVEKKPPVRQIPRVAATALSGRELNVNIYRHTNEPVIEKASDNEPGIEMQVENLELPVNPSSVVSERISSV
In short: (§2)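 Receptor-expressing CHO cells cultured 1 day, then labelled 24 h with myo-[3H]inositol (3 µCi/mL). Cells washed, held in PBS 20 min, then PBS-LiCl 20 min, then exposed 20 min to compound in PBS-LiCl. Stopped with PCA; [3H]inositol phosphates isolated on AG1-X8 anion-exchange columns and counted. Emax expressed relative to 10 µM 5-HT (100%), derived by non-linear fitting.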

[7] = biological target: T2, 5-hydroxytryptamine receptor 2C (Homo sapiens, UniProt P28335); experiment: Displacement of [3H]5-HT from human 5HT2C receptor expressed in CHO cells; assay type: cell-based; in short: as §1
T2 sequence (P28335 whole entry): T1 sequence (whole entry)

[8] = biological target: T3, 5-hydroxytryptamine receptor 2A (Homo sapiens, UniProt P28223); experiment: Displacement of [3H]5-HT from human 5HT2A receptor expressed in CHO cells; assay type: cell-based; in short: as §1
[9] = biological target: T3, 5-hydroxytryptamine receptor 2A; experiment: Intrinsic activity at human 5HT2A receptor expressed in CHO cells assessed as myo-[3H]inositol turnover relative to 5-hydroxytryptamine; assay type: functional, cell-based; in short: as §2

Sequence of 5-hydroxytryptamine receptor 2B (P41595 whole entry): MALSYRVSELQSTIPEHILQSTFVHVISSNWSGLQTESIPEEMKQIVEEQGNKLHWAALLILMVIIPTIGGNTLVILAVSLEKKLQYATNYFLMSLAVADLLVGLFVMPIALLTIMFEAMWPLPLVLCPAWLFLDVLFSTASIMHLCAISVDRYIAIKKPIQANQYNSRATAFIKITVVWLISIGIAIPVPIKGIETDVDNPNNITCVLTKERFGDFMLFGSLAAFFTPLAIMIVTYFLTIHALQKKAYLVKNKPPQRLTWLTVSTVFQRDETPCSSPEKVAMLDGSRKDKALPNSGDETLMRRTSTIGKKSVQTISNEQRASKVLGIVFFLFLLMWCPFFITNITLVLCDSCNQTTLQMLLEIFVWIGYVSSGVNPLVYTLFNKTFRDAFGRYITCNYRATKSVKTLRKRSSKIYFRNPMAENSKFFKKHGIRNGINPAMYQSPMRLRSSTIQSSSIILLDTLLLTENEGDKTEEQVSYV
T3 sequence (P28223 whole entry): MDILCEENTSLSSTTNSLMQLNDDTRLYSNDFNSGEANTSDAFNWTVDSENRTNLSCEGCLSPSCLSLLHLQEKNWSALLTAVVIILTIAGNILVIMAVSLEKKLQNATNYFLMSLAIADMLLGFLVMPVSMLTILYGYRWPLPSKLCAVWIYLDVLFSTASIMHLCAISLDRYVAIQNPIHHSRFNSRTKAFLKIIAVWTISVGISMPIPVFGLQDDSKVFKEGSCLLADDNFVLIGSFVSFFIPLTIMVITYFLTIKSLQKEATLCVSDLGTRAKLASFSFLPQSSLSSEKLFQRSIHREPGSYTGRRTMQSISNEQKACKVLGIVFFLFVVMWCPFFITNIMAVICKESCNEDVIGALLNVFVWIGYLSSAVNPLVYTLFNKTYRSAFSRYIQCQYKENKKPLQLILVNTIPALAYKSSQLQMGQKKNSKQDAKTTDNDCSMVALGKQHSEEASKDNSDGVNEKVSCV
Sequence of Serotonin 2 receptors; 5-HT2a & 5-HT2c (Homo sapiens) (P28223 whole entry, looked up, one chain of several): as the sequence (P28223 whole entry) above

| SMILES | Ratio Ki [1] | Ratio Ki [2] | minimal effective dose [3] | Activity [4] | Ki [5] | Emax [6] | Ki [7] | Ki [8] | Emax [9] |
| --- | --- | --- | --- | --- | --- | --- | --- | --- | --- |
| CCc1cc2c(ccc3cnn(C[C@H](C)N)c32)o1 | 2.8 | 15 | 0.3 mg/kg | Dose-dependent effect | 2.5 nM |  |  |  |  |
| O=[N+]([O-])c1ccc2c(c1Cl)CCNCC2 | 21 | 4 |  |  | 300 nM | 86% | 14 nM | 51 nM | 38% |
| CN1CCc2ccc([N+](=O)[O-])c(Cl)c2CC1 | 5 | 6 |  |  | 1000 nM | 85% | 66 nM | 400 nM | 7% |
| COc1ccc2c(c1Cl)CCNCC2 | 4 | 3 |  |  | 84 nM | 88% | 20 nM | 62 nM | 56% |
| c1cc2c3c(ccc2o1)CCNCC3 | 5 | 2 |  |  | 90 nM | 82% | 20 nM | 46 nM | 47% |
| c1cc2ccc3c(c2o1)CCNCC3 | 1 | 4 |  |  | 34 nM | 57% | 23 nM | 99 nM | 40% |
| Fc1ccc2c(c1Cl)CCNCC2 | 10 | 3 |  |  | 410 nM | 80% | 43 nM | 130 nM | 26% |
| Clc1c(Br)ccc2c1CCNCC2 | 10 | 4 |  |  | 25 nM | 71% | 2.4 nM | 10 nM | 32% |
| Clc1ccc2c(c1Cl)CCNCC2 | 11 | 11 | 0.3 mg/kg |  | 100 nM | 87% | 8.8 nM | 93 nM | 27% |
| N#Cc1ccc2c(c1Cl)CCNCC2 | 13 | 6 |  |  | 65 nM | 81% | 5.1 nM | 30 nM | 23% |
| CNc1ccc2c(c1Cl)CCNCC2 | 5 | 2 |  |  | 210 nM | 81% | 46 nM | 90 nM | 90% |
